The values that follow come from ChEMBL document CHEMBL2163203, “Conformationally-locked N-glycosides with selective β-glucosidase inhibitory activity: identification of a new non-iminosugar-type pharmacological chaperone for Gaucher disease” (J Med Chem, 2012).

In assay [1] the target is Alpha-galactosidase (Coffea arabica) (UniProt Q42656). Nature of the assay: Inhibition of green coffee alpha galactosidase at 2 mM after 10 to 30 mins by spectrophotometric analysis. An outline of the steps: (§1)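 Enzyme added to substrate with or without inhibitor in phosphate buffer (phosphate–citrate for α-/β-mannosidase and amyloglucosidase) at each enzyme's optimal pH; 10–30 min at 37 °C (55 °C amyloglucosidase), aiming at 10–20% conversion. Stopped with 1 M Na₂CO₃, A405; trehalase stopped by heating, GLC-Trinder added, A492. Ki from Lineweaver–Burk and double-reciprocal analysis, substrate near Km.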
Sequence of Alpha-galactosidase (Coffea arabica) (Q42656 16-378 limits assumed): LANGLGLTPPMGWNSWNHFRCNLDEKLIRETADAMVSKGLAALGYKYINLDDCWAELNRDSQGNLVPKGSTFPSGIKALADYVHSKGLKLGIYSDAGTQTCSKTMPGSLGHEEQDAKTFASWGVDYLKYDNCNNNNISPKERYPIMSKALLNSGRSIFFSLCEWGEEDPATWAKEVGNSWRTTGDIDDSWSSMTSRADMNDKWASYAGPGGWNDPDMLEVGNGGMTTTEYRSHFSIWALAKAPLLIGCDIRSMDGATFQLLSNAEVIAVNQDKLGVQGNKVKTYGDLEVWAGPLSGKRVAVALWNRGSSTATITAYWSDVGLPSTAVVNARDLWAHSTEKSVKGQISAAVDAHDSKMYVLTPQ

Assay [2] relates to Saccharomyces cerevisiae. Kind of assay: Inhibition of yeast alpha-glucosidase using at 2 mM after 10 to 30 mins by spectrophotometric analysis. An outline of the steps: as §1
Another assay relates to Aspergillus niger. Nature of the assay: Inhibition of Aspergillus niger amyloglucosidase at 2 mM after 10 to 30 mins by spectrophotometric analysis. The procedure, abridged:
as §1

For assay [3], the target named is T1, Lysosomal acid glucosylceramidase (Homo sapiens) (UniProt P04062).
T1 sequence (whole entry): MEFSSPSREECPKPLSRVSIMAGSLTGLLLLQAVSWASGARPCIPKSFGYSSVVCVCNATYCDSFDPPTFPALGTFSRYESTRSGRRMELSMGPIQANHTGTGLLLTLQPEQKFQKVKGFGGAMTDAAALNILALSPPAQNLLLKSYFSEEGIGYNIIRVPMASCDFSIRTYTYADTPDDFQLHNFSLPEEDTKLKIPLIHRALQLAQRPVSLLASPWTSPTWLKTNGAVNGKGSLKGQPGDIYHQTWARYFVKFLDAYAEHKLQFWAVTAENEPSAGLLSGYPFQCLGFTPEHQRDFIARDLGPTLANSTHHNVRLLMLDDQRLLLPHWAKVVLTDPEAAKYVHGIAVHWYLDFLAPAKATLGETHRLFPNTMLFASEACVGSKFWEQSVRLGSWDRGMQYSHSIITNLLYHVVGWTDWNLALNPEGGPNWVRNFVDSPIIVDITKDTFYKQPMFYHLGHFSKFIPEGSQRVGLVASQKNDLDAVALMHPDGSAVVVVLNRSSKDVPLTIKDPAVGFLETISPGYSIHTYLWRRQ
Nature of the assay: Inhibition of human beta-glucocerebrosidase at 100 uM relative to control. The following applies: values are per cent of control.

The subject of assay [4] is Saccharomyces cerevisiae. Kind of assay: Inhibition of yeast isomaltase at 2 mM after 10 to 30 mins by spectrophotometric analysis. An outline of the steps:
as §1

The test system of a further assay is Canavalia ensiformis. Nature of the assay: Inhibition of jack bean alpha-mannosidase at 2 mM after 10 to 30 mins by spectrophotometric analysis. An outline of the steps: as §1
Another assay deals with Penicillium decumbens. Kind of assay: Inhibition of Penicillium decumbens naringinase at 2 mM after 10 to 30 mins by spectrophotometric analysis. The procedure, abridged: as §1
For assay [5], the target named is Beta-galactosidase (Escherichia coli) (UniProt Q8VNN2). Kind of assay: Inhibition of Escherichia coli beta galactosidase at 2 mM after 10 to 30 mins by spectrophotometric analysis. The procedure, abridged:
as §1

The test system of another assay is Helix pomatia. Kind of assay: Inhibition of Helix pomatia beta-mannosidase at 2 mM after 10 to 30 mins by spectrophotometric analysis. The procedure, abridged: as §1
Assay [6] has as its target T2, Uncharacterized protein (Sus scrofa) (UniProt I3LIR5).
T2 sequence (whole entry): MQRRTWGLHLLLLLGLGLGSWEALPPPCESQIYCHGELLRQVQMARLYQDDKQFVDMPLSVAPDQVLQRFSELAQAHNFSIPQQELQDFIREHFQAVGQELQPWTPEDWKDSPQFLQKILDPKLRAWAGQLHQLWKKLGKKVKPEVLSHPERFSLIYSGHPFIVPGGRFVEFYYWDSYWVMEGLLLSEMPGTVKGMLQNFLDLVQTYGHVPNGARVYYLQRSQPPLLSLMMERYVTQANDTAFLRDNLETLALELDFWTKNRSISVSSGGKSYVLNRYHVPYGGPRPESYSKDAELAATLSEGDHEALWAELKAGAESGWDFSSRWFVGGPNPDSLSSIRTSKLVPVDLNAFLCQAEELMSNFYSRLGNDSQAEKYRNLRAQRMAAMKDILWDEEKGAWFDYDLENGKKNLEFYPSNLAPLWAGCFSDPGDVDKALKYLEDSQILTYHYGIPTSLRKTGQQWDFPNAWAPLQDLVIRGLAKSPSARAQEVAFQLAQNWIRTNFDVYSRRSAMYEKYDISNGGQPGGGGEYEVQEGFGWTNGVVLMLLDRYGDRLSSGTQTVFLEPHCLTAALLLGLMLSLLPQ
Nature of the assay: Inhibition of pig trehalase isolated from kidney using alpha,alpha'-trehalose as substrate at 2 mM after 10 to 30 mins by spectrophotometric analysis. The procedure, abridged:
as §1

A short description of assay [7]: Competitive inhibition of bovine beta-glucosidase isolated from liver after 10 to 30 mins by Lineweaver-Burk plot analysis. Details: species or system Bos taurus. The procedure, abridged:
as §1

In another assay the test system is Prunus dulcis. Nature of the assay: Inhibition of almond beta-glucosidase at 2 mM after 10 to 30 mins by spectrophotometric analysis. The procedure, abridged:
as §1

The source made the active and inactive calls. No cut-off for these calls is given here.

Sequence of Beta-galactosidase (Escherichia coli) (Q8VNN2 whole entry, looked up): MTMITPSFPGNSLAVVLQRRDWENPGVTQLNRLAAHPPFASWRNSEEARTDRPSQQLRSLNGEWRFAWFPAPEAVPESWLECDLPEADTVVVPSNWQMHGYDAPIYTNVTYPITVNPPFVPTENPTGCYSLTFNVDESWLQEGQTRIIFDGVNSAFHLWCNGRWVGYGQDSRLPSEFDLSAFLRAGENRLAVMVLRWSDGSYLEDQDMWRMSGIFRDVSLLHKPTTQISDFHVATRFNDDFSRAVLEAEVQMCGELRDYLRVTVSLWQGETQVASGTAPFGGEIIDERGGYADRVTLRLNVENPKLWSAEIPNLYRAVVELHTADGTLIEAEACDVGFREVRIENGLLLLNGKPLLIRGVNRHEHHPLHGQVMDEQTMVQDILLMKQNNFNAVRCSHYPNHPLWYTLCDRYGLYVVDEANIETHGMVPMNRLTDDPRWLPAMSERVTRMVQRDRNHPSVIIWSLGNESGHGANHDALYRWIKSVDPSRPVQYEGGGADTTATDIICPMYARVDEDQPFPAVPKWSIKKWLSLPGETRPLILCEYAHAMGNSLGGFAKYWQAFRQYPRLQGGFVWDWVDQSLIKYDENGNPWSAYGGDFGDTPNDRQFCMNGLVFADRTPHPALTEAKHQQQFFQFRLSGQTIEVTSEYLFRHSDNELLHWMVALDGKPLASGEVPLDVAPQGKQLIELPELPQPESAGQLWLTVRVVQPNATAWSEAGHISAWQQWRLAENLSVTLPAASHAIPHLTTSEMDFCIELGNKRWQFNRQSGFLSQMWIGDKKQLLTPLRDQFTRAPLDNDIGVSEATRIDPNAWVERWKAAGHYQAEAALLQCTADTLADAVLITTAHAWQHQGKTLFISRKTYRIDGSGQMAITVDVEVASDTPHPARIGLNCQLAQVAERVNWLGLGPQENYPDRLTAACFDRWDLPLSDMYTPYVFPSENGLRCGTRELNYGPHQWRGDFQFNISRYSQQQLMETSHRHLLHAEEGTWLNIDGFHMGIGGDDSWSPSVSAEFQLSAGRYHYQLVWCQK

On to `O=C(NCCCCCCSC1=N[C@H]2O[C@H](CO)[C@@H](O)[C@H](O)[C@H]2O1)C12CC3CC(CC(C3)C1)C2`, for which the inhibition result (in assay [1]; in the assay with Saccharomyces cerevisiae [2]; in the assay with Aspergillus niger; in the assay on Saccharomyces cerevisiae [4]; in the assay with Canavalia ensiformis; in the assay with Penicillium decumbens) was “inactive” in each case. Also, the inhibition entry (in assay [5]; in the assay on Helix pomatia; in assay [6]; in the assay on Prunus dulcis) was “inactive” each time. In assay [3], the residual activity was 91%. In assay [7], this molecule registered a Ki of 230 µM.
In the case of `CCCCCCCCSC1=N[C@H]2O[C@H](CO)[C@@H](O)[C@H](O)[C@H]2O1`, the inhibition result (in [1]; in the assay with Saccharomyces cerevisiae [2]; in the assay on Aspergillus niger; in the assay with Saccharomyces cerevisiae [4]; in the assay with Canavalia ensiformis; with Penicillium decumbens) was “inactive” throughout. Also, the inhibition entry (in assay [5]; with Helix pomatia; in assay [6]; in the assay with Prunus dulcis) was “inactive” throughout. Moreover, the residual activity in assay [3] was determined as 91%. The same molecule returned a Ki in assay [7] of 280 µM.
As to `OC[C@H]1O[C@@H]2N=C(SCc3ccccc3)O[C@@H]2[C@@H](O)[C@@H]1O`, the inhibition entry (in [1]; in the assay with Saccharomyces cerevisiae [2]; with Aspergillus niger; in the assay with Saccharomyces cerevisiae [4]; with Canavalia ensiformis; in the assay with Penicillium decumbens) was “inactive” throughout. In addition, the inhibition entry (in [5]; in the assay with Helix pomatia; in [6]; in the assay with Prunus dulcis) was “inactive” each time. For the same molecule, in assay [3], the residual activity turned out to be 88%. The affinity in [7], expressed as Ki, was 210 µM.
Turning to `CCCCCCCCCCCCCCCCSC1=N[C@H]2O[C@H](CO)[C@@H](O)[C@H](O)[C@H]2O1`, the inhibition result (in [1]; with Saccharomyces cerevisiae [2]; in the assay with Aspergillus niger; in the assay with Saccharomyces cerevisiae [4]; in the assay with Canavalia ensiformis; in the assay with Penicillium decumbens) was “inactive” each time. Besides, the inhibition result (in assay [5]; with Helix pomatia; in [6]; in the assay on Prunus dulcis) was “inactive” in each case. In addition, the residual activity in [3] came out at 86%. The molecule also had an inhibition constant (Ki) in assay [7] of 52 µM.
As for `CCCCSC1=N[C@H]2O[C@H](CO)[C@@H](O)[C@H](O)[C@H]2O1`, the inhibition result (in assay [1]; in the assay with Saccharomyces cerevisiae [2]; with Aspergillus niger; with Saccharomyces cerevisiae [4]; in the assay with Canavalia ensiformis; in the assay with Penicillium decumbens) was “inactive” in each case. In addition, the inhibition entry (in assay [5]; in the assay with Helix pomatia; in [6]; with Prunus dulcis) was “inactive” in each case. For the same molecule, the residual activity in [3] is 92%. Moreover, the affinity in assay [7] corresponds to a Ki of 580 µM.
As for `C=CCSC1=N[C@H]2O[C@H](CO)[C@@H](O)[C@H](O)[C@H]2O1`, the inhibition result (in assay [1]; in the assay on Saccharomyces cerevisiae [2]; with Aspergillus niger; with Saccharomyces cerevisiae [4]; in the assay on Canavalia ensiformis; in the assay on Penicillium decumbens) was “inactive” in each case. Further, the inhibition entry (in assay [5]; in the assay on Helix pomatia; in [6]; with Prunus dulcis) was “inactive” each time. In [3], this molecule yielded a residual activity of 97%. The molecule also came in with a Ki in assay [7] of 220 µM.
Turning to `CCCCCCCSC1=N[C@H]2O[C@H](CO)[C@@H](O)[C@H](O)[C@H]2O1`, the inhibition result (in assay [1]; in the assay on Saccharomyces cerevisiae [2]; with Aspergillus niger; in the assay on Saccharomyces cerevisiae [4]; in the assay with Canavalia ensiformis; in the assay with Penicillium decumbens) was “inactive” in each case. Also, the inhibition result (in assay [5]; with Helix pomatia; in assay [6]; with Prunus dulcis) was “inactive” in each case. In addition, the residual activity in [3] worked out at 91%. In assay [7], this molecule returned an inhibition constant Ki of 310 µM.
For the molecule `CCCCCCCCCCCCSC1=N[C@H]2O[C@H](CO)[C@@H](O)[C@H](O)[C@H]2O1`, the inhibition entry (in assay [1]; with Saccharomyces cerevisiae [2]; with Aspergillus niger; in the assay with Saccharomyces cerevisiae [4]; in the assay on Canavalia ensiformis; in the assay with Penicillium decumbens) was “inactive” throughout. The inhibition entry (in assay [5]; with Helix pomatia; in assay [6]; in the assay on Prunus dulcis) was “inactive” each time. Moreover, the residual activity in [3] was determined as 87%. In addition, the affinity in [7] corresponds to a Ki of 73 µM.
